Activity calls are given as the source filed them. The calls are words filed in the database; no cut-off is given here.
What was measured:
[1] = biological target: GABA B receptor (Rattus norvegicus, UniProt O88871+Q9Z0U4); assay: Displacement of [3H]GABA from Gamma-aminobutyric acid type B receptor; format: protein-complex assay
Method in brief: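 Rat brain synaptic membranes (male Sprague-Dawley), washed repeatedly in 5 mM Tris-HCl pH 7.1. 0.5 mg protein incubated with 50 nM [3H]GABA plus 20 µM isoguvacine in 50 mM Tris-HCl pH 7.4 with 2.5 mM CaCl2, 45 min at 24 °C. GF/B filtration, scintillation counting.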

[2] = organism: Cavia porcellus; assay: The compound was tested for inhibition of electrically evoked muscle contractions in isolated longitudinal guinea pig ileum muscle; format: functional
Method in brief: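 Guinea pig ileum longitudinal muscle strips with myenteric plexus (Paton–Zar) held in Krebs-bicarbonate gassed 5% CO2/95% O2 at 37 °C. After 60 min equilibration, stimulated at 0.1 Hz, 5 ms, 100 V. Isometric contractions recorded, inhibition taken relative to maximal inhibition. EC50 fitted with Hill equation. 20–30 min recovery between curves. At least four preparations from two animals.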

[3] = biological target: GABA-A receptor; anion channel; assay: Inhibition of [3H]muscimol binding to Gamma-aminobutyric acid A (GABA-A) receptor of rat brain membranes; format: cell membranes, Membrane
Method in brief: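 Male Sprague-Dawley rat brain synaptic membranes, washed repeatedly, resuspended at 1 mg/mL in 50 mM Tris-HCl pH 7.4. Incubated with 10 nM [3H]muscimol for 1 h at 20 °C, competitor 10^-10 to 10^-3 M. Nonspecific binding defined with 1 mM GABA. GF/B filtration, liquid scintillation counting.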

[4] = organism: Cavia porcellus; assay: Sensitivity towards CGP-35348 in isolated longitudinal guinea pig ileum muscle; Sensitive; format: functional
[5] = organism: Cavia porcellus; assay: Sensitivity towards CGP-35348 in isolated longitudinal guinea pig ileum muscle; sensitive; format: functional

GABA B receptor, sequence (Q9Z0U4 whole entry): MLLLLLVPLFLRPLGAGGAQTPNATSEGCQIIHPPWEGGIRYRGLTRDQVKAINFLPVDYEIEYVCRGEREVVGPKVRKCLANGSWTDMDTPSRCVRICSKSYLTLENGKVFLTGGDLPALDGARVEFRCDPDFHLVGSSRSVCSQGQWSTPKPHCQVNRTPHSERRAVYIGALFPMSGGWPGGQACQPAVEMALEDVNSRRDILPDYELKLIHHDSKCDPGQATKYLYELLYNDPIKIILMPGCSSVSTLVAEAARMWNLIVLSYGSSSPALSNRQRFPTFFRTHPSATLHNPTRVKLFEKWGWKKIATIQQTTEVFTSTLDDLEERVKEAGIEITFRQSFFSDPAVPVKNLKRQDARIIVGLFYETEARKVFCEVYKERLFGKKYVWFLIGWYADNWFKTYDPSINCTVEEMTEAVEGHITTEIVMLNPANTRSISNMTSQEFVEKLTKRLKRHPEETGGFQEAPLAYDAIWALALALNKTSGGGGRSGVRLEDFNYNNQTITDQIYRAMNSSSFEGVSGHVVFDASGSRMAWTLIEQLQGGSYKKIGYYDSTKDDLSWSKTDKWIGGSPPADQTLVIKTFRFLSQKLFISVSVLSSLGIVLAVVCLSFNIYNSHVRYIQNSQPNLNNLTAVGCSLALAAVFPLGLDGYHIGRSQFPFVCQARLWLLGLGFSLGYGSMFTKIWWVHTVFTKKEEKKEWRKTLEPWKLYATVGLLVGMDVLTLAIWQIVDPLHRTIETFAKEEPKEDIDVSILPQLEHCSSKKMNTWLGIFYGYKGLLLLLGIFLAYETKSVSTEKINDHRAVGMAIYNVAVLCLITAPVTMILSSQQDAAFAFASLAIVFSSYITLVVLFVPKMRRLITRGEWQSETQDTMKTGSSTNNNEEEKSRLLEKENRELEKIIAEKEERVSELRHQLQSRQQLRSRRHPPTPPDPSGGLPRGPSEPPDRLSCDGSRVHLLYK
GABA B receptor, sequence (O88871 whole entry): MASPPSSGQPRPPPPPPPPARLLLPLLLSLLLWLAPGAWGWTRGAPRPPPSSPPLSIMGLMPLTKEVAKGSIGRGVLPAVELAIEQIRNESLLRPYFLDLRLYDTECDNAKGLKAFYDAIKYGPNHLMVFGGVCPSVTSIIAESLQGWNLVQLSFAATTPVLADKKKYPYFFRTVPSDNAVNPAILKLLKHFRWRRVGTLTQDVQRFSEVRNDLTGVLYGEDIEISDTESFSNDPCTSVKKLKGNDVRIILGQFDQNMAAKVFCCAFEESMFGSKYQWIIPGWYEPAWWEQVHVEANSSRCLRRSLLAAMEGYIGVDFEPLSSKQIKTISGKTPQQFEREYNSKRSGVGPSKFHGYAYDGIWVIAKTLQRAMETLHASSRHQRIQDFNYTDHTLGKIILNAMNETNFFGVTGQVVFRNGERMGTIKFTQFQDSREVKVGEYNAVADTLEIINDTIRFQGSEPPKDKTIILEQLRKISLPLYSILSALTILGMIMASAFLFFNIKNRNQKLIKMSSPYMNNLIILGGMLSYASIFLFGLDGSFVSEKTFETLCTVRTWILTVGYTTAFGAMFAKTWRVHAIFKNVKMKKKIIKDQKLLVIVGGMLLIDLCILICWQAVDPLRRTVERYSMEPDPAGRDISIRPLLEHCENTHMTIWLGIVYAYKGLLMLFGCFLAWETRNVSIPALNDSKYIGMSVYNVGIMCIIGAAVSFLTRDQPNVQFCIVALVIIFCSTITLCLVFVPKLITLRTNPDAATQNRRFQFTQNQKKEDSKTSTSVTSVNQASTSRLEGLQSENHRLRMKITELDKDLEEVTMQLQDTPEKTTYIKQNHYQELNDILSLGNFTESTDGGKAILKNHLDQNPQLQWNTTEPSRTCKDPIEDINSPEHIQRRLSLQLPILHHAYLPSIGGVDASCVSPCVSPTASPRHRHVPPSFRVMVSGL

Compound	IC50 [1] [µM]	EC50 [2] [µM]	IC50 [3] [µM]	Sensitivity [4]	Sensitivity [5]
NCC(CCC(=O)O)c1ccc(Cl)cc1 (stereo unspecified)	> 0.14	> 3000	> 100	–	–
NC[C@H](CC(=O)O)c1ccc(Cl)cc1 [ARBACLOFEN]	–	11	> 100	Active	–
NC[C@@H](CC(=O)O)c1ccc(Cl)cc1	–	3300	> 100	–	–
NCC[C@H](CC(=O)O)c1ccc(Cl)cc1	7.4	11	> 100	inactive	–
NCC[C@@H](CC(=O)O)c1ccc(Cl)cc1	> 0.14	310	> 100	–	inactive

Source: ChEMBL document CHEMBL1132236, “Synthesis and pharmacology of the baclofen homologues 5-amino-4-(4-chlorophenyl)pentanoic acid and the R- and S-enantiomers of 5-amino-3-(4-chlorophenyl)pentanoic acid” (J Med Chem, 1999)
